In ChEMBL document CHEMBL1926574, “Synthesis and biological evaluation of a new series of 1,2,4-triazolo[1,5-a]-1,3,5-triazines as human A(2A) adenosine receptor antagonists with improved water solubility” (J Med Chem, 2011):

How the values were obtained:
[1] = target: T1, Adenosine receptor A3 (Homo sapiens) (UniProt P0DMS8); assay: Displacement of [I125]I-AB-MECA from human adenosine A3 receptor expressed in CHO cells at 10 uM by scintillation counting; format: cell-based
T1 sequence (whole entry): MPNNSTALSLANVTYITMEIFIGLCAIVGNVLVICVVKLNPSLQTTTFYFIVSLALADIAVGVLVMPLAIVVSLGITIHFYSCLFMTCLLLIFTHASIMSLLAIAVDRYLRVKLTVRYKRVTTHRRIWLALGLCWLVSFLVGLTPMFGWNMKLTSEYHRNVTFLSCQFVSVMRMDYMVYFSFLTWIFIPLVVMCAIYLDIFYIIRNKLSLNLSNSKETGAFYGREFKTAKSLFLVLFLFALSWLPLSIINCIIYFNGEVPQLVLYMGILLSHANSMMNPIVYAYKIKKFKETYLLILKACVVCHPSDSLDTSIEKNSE

[2] = target: T2, Adenosine receptor A2b (Homo sapiens, UniProt P29275); assay: Antagonist activity at human recombinant adenosine A2B receptor expressed in CHO cells assessed as inhibition of NECA-stimulated adenylyl cyclase activity; format: functional, cell-based
T2 sequence (P29275 whole entry): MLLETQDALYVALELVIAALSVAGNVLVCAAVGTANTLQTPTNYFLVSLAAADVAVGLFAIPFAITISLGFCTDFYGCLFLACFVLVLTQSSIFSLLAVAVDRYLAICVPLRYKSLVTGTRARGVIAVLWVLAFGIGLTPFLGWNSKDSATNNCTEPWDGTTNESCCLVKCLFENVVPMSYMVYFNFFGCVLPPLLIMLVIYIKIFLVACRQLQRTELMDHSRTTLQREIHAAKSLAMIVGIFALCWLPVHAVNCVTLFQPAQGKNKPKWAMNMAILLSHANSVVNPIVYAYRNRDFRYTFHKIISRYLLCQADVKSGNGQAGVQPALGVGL
Procedure, shortened: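 Membranes from CHO cells stably expressing the hA2B receptor were incubated 20 min with about 150,000 cpm [α-32P]ATP, without EGTA and NaCl. The read-out was antagonist concentration-dependent inhibition of NECA-stimulated adenylyl cyclase. IC50 was calculated with the Hill equation.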

[3] = target: Adenosine receptor A2a (Homo sapiens, UniProt P29274); assay: Displacement of [3H]ZM241385 from human adenosine A2A receptor expressed in HEK293 cells by scintillation counting; format: cell-based
[4] = target: T3, Adenosine receptor A1 (Homo sapiens) (UniProt P30542); assay: Displacement of [3H]DPCPX from human adenosine A1 receptor expressed in HEK293 cells at 10 uM by scintillation counting; format: cell-based
T3 sequence (whole entry): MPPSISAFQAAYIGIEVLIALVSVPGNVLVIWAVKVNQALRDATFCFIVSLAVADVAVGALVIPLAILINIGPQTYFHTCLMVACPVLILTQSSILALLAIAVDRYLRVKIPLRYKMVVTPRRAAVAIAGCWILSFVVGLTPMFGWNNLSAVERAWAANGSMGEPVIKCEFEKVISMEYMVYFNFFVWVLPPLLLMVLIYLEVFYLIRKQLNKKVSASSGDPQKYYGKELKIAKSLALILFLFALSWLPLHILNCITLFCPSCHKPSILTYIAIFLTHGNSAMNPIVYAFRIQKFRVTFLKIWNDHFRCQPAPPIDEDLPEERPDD

[5] = target: T4, Adenosine receptor A3 (Homo sapiens, UniProt P0DMS8); assay: Displacement of [I125]I-AB-MECA from human adenosine A3 receptor expressed in CHO cells by scintillation counting; format: cell-based
T4 sequence (P0DMS8 whole entry): T1 sequence (whole entry)

[6] = species on record: Homo sapiens; assay: Selectivity ratio of Ki for human adenosine A3 receptor to Ki for human adenosine A2A receptor
[7] = target: T5, Adenosine receptor A1 (Homo sapiens, UniProt P30542); assay: Displacement of [3H]DPCPX from human adenosine A1 receptor expressed in HEK293 cells by scintillation counting; format: cell-based
T5 sequence (P30542 whole entry): T3 sequence (whole entry)

[8] = species on record: Homo sapiens; assay: Selectivity ratio of Ki for human adenosine A1 receptor to Ki for human adenosine A2A receptor
[9] = target: T1, Adenosine receptor A3 (Homo sapiens); assay: Antagonist activity at human adenosine A3 receptor; format: functional
[10] = target: T6, Adenosine receptor A1 (Rattus norvegicus) (UniProt P25099); assay: Antagonist activity at rat adenosine A1 receptor; format: functional
T6 sequence (whole entry): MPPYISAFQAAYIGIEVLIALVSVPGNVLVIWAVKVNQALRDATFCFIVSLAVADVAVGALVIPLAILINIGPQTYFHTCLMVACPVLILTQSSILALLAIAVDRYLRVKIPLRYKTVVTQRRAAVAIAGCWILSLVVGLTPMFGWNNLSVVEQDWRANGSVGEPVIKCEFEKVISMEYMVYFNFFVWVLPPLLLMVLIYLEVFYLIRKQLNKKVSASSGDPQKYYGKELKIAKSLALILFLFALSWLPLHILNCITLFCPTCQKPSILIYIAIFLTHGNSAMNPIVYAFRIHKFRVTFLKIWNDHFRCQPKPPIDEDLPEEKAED

[11] = target: T7, Adenosine receptor A2b (Homo sapiens) (UniProt P29275); assay: Antagonist activity at human adenosine A2B receptor; format: functional
T7 sequence (whole entry): T2 sequence (P29275 whole entry)

Chain of Adenosine receptor A2a (P29274 whole entry): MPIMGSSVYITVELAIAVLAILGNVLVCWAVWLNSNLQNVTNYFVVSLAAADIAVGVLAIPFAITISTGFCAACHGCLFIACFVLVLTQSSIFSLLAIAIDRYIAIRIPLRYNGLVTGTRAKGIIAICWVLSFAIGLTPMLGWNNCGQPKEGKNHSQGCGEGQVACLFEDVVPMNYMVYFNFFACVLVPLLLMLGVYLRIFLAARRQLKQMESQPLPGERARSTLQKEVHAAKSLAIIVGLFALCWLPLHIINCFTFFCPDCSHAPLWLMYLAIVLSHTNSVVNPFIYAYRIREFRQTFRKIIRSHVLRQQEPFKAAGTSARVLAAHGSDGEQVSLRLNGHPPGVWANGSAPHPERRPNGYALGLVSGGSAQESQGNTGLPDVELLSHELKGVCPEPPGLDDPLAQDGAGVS

Structure (SMILES) | Activity [1] [%] | IC50 [2] [µM] | Ki [3] [nM] | Activity [4] [%] | Ki [5] [nM] | Ratio Ki [6] | Ki [7] [nM] | Ratio Ki [8] | Antagonist potency [9] [nM] | INH [10] [nM] | Antagonist potency (inhibitory concentration) [11] [µM]
COC(=O)CCC(=O)N1CCN(c2nc(N)n3nc(-c4ccco4)nc3n2)CC1 | 37.2 | > 100 | 66.2 | 19.4 |  |  |  |  |  |  | 
Nc1nc(N2CCN(C(=O)c3ccccc3)CC2)nc2nc(-c3ccco3)nn12 | 22.6 | > 100 | 348 | 27.7 |  |  |  |  |  |  | 
CC(C)(C)OC(=O)NCCNc1nc(NCCNC(=O)OC(C)(C)C)n2nc(-c3ccco3)nc2n1 |  | > 100 | 4360 | 7.4 | 8490 | 1.9 |  |  |  |  | 
CC(C)(C)OC(=O)N1CCN(c2nc(N)n3nc(-c4ccco4)nc3n2)CC1 | 56.6 | > 10 | 21 |  |  | 400 | 5400 | 257 |  |  | 
NCCNc1nc(NCCN)n2nc(-c3ccco3)nc2n1 | 17.7 | > 100 | 38200 | 10.7 |  |  |  | 0.3 |  |  | 
Nc1nc(Oc2ccccc2)nc2nc(-c3ccco3)nn12 |  |  |  |  |  |  |  |  | 489 | 2720 | 3.42
CC(C)(C)OC(=O)NCCNc1nc(N)n2nc(-c3ccco3)nc2n1 |  | > 10 | 40.9 |  | 1490 | 36 | 3730 | 91 |  |  | 
O=C(Nc1nc(Oc2ccccc2)nc2nc(-c3ccco3)nn12)c1ccccc1 | 32.3 | > 10 | 1000 | 26.2 |  |  |  |  |  |  | 
Nc1nc(N2CCN(C(=O)Cc3ccccc3)CC2)nc2nc(-c3ccco3)nn12 | 64.5 | > 100 | 94.8 |  |  |  | 3510 | 37 |  |  | 
O=C(Nc1nc(O)nc2nc(-c3ccco3)nn12)c1ccccc1 | 75.9 | > 100 | 1750 | 34.4 |  |  |  |  |  |  | 
Nc1nc(N2CCNCC2)nc2nc(-c3ccco3)nn12 | 29.9 | > 30 | 153 | 28.6 |  |  |  |  |  |  | 
Nc1nc(N2CCN(Cc3ccc(Cl)cc3)CC2)nc2nc(-c3ccco3)nn12 | 66.8 | > 30 | 102 |  |  |  | 220 | 2.1 |  |  | 
CC(C)(C)OC(=O)NCCCCCNc1nc(N)n2nc(-c3ccco3)nc2n1 | 68.6 | > 10 | 44.7 |  |  |  | 963 | 21.5 |  |  | 
Nc1nc(N2CCN(Cc3cccc(Cl)c3)CC2)nc2nc(-c3ccco3)nn12 | 52.7 | > 30 | 51.8 |  |  | 200 | 1510 | 29 |  |  | 
Nc1nc(N2CCN(Cc3ccccc3)CC2)nc2nc(-c3ccco3)nn12 | 71.9 | > 30 | 20.6 |  |  |  | 978 | 47.5 |  |  | 
Nc1nc(N2CCN(C(=O)Cc3ccc(Cl)cc3)CC2)nc2nc(-c3ccco3)nn12 |  | > 100 | 39.1 |  | 1260 | 32 | 991 | 25 |  |  | 
Nc1nc(N2CCN(Cc3ccc(F)cc3)CC2)nc2nc(-c3ccco3)nn12 | 71.3 | > 10 | 52.3 |  |  |  | 655 | 12.5 |  |  | 
Nc1nc(N2CCN(C(=O)C(Cl)Cl)CC2)nc2nc(-c3ccco3)nn12 | 33.6 | > 100 | 282 | 34.6 |  |  |  |  |  |  | 
NCCNc1nc(N)n2nc(-c3ccco3)nc2n1 | 30.8 | > 100 | 567 | 35.8 |  |  |  |  |  |  | 
